Measured values as given in ChEMBL document CHEMBL1158492, “Triazole inhibitors of Cryptosporidium parvum inosine 5'-monophosphate dehydrogenase” (J Med Chem, 2009).

Columns and labels:
[1] = target: T1, Inosine-5'-monophosphate dehydrogenase (Cryptosporidium parvum, UniProt Q8T6T2); assay: Inhibition of Cryptosporidium parvum recombinant IMPDH expressed in Escherichia coli TX685 assessed as NADH production by fluorescence assay in absence of 0.05% fatty acid free bovine serum albumin
T1 sequence (Q8T6T2 whole entry): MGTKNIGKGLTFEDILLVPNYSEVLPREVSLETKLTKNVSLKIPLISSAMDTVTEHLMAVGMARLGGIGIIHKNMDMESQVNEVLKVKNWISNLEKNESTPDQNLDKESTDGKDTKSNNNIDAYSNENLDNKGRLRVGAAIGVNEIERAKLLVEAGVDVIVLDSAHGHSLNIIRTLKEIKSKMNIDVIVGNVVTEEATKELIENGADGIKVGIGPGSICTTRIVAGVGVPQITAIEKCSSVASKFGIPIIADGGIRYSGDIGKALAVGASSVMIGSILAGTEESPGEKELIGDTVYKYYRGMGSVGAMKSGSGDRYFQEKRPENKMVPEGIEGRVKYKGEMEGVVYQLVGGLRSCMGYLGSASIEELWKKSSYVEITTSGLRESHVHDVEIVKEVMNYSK
Summary of the method: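 Enzyme (10 nM) pre-incubated with inhibitor 5 min at room temperature before adding substrates (150 μM IMP, 300 μM NAD). Inhibitor range 25 pM–5 μM. NADH read by fluorescence. Initial velocities averaged over quadruplicates. IC50 from vi/vo, mean ± SD of three independent determinations.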

[2] = target: T1, Inosine-5'-monophosphate dehydrogenase; assay: Inhibition of Cryptosporidium parvum recombinant IMPDH expressed in Escherichia coli TX685 assessed as NADH production by fluorescence assay in presence of 0.05% fatty acid free bovine serum albumin
Summary of the method: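 Same IMP→XMP fluorescence (NADH) assay, with 0.05% fatty acid free BSA added. Conditions: 10 nM enzyme, 5 min room-temperature pre-incubation with inhibitor, then 150 μM IMP and 300 μM NAD. IC50 from three independent experiments, mean ± SD.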

[3] = target: T2, Inosine-5'-monophosphate dehydrogenase 2 (Homo sapiens, UniProt P12268); assay: Inhibition of human recombinant IMPDH2 expressed in Escherichia coli guaB assessed as NADH production at 5 uM by fluorescence assay
[4] = target: T2, Inosine-5'-monophosphate dehydrogenase 2; assay: Inhibition of human recombinant IMPDH2 expressed in Escherichia coli guaB assessed as NADH production by fluorescence assay
[5] = target: T1, Inosine-5'-monophosphate dehydrogenase; assay: Inhibition of Cryptosporidium parvum recombinant IMPDH expressed in Escherichia coli guaB assessed as NADH production by fluorescence assay
Summary of the method: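 E. coli-expressed CpIMPDH at 10 nM, preincubated with inhibitor (25 pM - 5 μM) for 5 min at room temperature before adding 150 μM IMP and 300 μM NAD. NADH read by fluorescence from initial velocities, in quadruplicate. IC50 ± SD from three independent runs, some also with 0.05% fatty-acid-free BSA.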

[6] = target: T3, Inosine-5'-monophosphate dehydrogenase (Cryptosporidium parvum) (UniProt Q8T6T2); assay: Ratio of campaign IC50 to compound IC50 for Cryptosporidium parvum recombinant IMPDH expressed in Escherichia coli TX685 in absence of 0.05% fatty acid free bovine serum albumin
T3 sequence (whole entry): T1 sequence (Q8T6T2 whole entry)

Work on `CC(Oc1ccnc2ccccc12)c1cn(-c2ccc(C#N)c(Cl)c2)nn1` (configuration not stated) yielded an IC50 [1] of 40 nM, an IC50 [2] of 1400 nM and an inhibition [3] of under 10%.
For `C[C@@H](Oc1cc[n+]([O-])c2ccccc12)c1cn(-c2ccc(Cl)cc2)nn1`, the IC50 [1] was 13 nM, the IC50 [2] was 50 nM and the inhibition [3] was under 10%.
In the case of `CC(Oc1ccnc2ccccc12)c1cn(-c2ccc(Cl)c(Cl)c2)nn1` (configuration not stated), the IC50 [1] is reported as 20 nM, the IC50 [2] is reported as 700 nM and the inhibition [3] is reported as under 10%.
In the case of `CC(Oc1ccccc1)C(=O)Nc1ccc(Cl)cc1` (configuration not stated), the IC50 [4] is reported as over 50000 nM, the IC50 [1] is reported as 3300 nM and the EC50 [5] is reported as 3300 nM.
Compound `CC(Oc1ccc(Cl)c2ccccc12)c1cn(-c2ccc(Cl)cc2)nn1` (configuration not stated) has an IC50 [1] of 87 nM, an IC50 [2] of 3900 nM and an inhibition [3] of under 10%.
In the case of `C[C@@H](Oc1cccc2ncccc12)c1cn(-c2ccc(Cl)cc2)nn1`, the IC50 [1] is reported as 9 nM, the IC50 [2] is reported as 30 nM and the inhibition [3] is reported as under 10%.
Compound `CC(Oc1cccc2ccccc12)C(=O)Nc1ccc(Cl)cc1` (configuration not stated) has an IC50 [1] of 1060 nM, an IC50 [2] of 1640 nM and an inhibition [3] of under 10%. The Ratio IC50 [6] was 3.
For `C[C@H](Oc1ccnc2ccccc12)c1cn(-c2ccc(C#N)c(Cl)c2)nn1`, the IC50 [1] was 600 nM, the IC50 [2] was 2300 nM and the inhibition [3] was under 10%.
Work on `CC(Oc1cccc2ccccc12)c1cn(-c2ccccc2Cl)nn1` (configuration not stated) yielded an IC50 [1] of over 5000 nM and an inhibition [3] of under 10%.
`CC(Oc1cc[n+]([O-])c2ccccc12)c1cn(-c2ccc(Cl)c(Cl)c2)nn1` (configuration not stated) gave an IC50 [1] of 18 nM, an IC50 [2] of 42 nM and an inhibition [3] of under 10%.
With `CC(Oc1ccnc2ccccc12)c1cn(-c2ccc(C#N)cc2)nn1` (configuration not stated) the IC50 [1] was 140 nM, the IC50 [2] was 340 nM and the inhibition [3] was under 10%.
In the case of `CC(Oc1ccnc2ccccc12)C(=O)Nc1ccc(Cl)cc1` (configuration not stated), the IC50 [1] is reported as 660 nM, the IC50 [2] is reported as 860 nM and the inhibition [3] is reported as under 10%.
`C[C@H](Oc1ccnc2ccccc12)c1cn(-c2ccc(Cl)c(Cl)c2)nn1` showed an IC50 [1] of 130 nM, an IC50 [2] of 880 nM and an inhibition [3] of under 10%.
Work on `CC(Oc1ccnc2ccccc12)c1cn(-c2ccc(Cl)cc2)nn1` (configuration not stated) yielded an IC50 [1] of 24 nM, an IC50 [2] of 230 nM and an inhibition [3] of under 10%.
With `C[C@@H](Oc1cccc2c1ccc[n+]2[O-])c1cn(-c2ccc(Cl)cc2)nn1` the IC50 [1] was 24 nM, the IC50 [2] was 52 nM and the inhibition [3] was under 10%.
`C[C@@H](Oc1ccnc2ccccc12)c1cn(-c2ccc(Cl)c(Cl)c2)nn1` was tested, and the IC50 [1] was 9 nM, the IC50 [2] was 650 nM and the inhibition [3] was under 10%.
For `C[C@@H](Oc1ccnc2ccccc12)c1cn(-c2ccc(C#N)c(Cl)c2)nn1`, the IC50 [1] was 31 nM, the IC50 [2] was 1100 nM and the inhibition [3] was under 10%.
`CC(Oc1cccc2c1ccc[n+]2[O-])c1cn(-c2ccc(Cl)cc2)nn1` (configuration not stated) showed an IC50 [1] of 44 nM, an IC50 [2] of 59 nM and an inhibition [3] of under 10%.
`CC(C)C(Oc1cccc2ccccc12)C(=O)Nc1ccc(Cl)cc1` (configuration not stated) gave an IC50 [1] of 710 nM, an IC50 [2] of 830 nM and an inhibition [3] of under 10%.
Compound `CC(Oc1cccc2ccccc12)c1cn(-c2ccc(Cl)cc2)nn1` (configuration not stated) has an IC50 [1] of 130 nM, an IC50 [2] of 780 nM and an inhibition [3] of under 10%.
`CC(C)C(Oc1cccc2ccccc12)c1cn(-c2ccc(Cl)cc2)nn1` (configuration not stated) gave an IC50 [1] of over 5000 nM and an inhibition [3] of under 10%.
`O=C(Nc1ccc(Cl)cc1)C(Oc1cccc2ccccc12)C1CC1` (configuration not stated) was tested, and the IC50 [1] was over 5000 nM and the inhibition [3] was under 10%.
For `O=C(Nc1ccc(Cl)cc1)C(Oc1cccc2ccccc12)c1ccccc1` (configuration not stated), the IC50 [1] was over 5000 nM and the inhibition [3] was under 10%.
`Clc1ccc(-n2cc(COc3ccnc4ccccc34)nn2)cc1` showed an IC50 [1] of 440 nM, an IC50 [2] of 480 nM and an inhibition [3] of under 10%.
`CC(Oc1cc[n+]([O-])c2ccccc12)c1cn(-c2ccc(Cl)cc2)nn1` (configuration not stated) showed an IC50 [1] of 29 nM, an IC50 [2] of 50 nM and an inhibition [3] of under 10%.
